Experimental data published in ChEMBL document CHEMBL1649319, “In vitro antifungal activities of isavuconazole and comparators against rare yeast pathogens” (2010).
Values after ≈ are worked out from the molar mass of the structure shown.

Legend:
Format in all cases: functional
Saccharomyces cerevisiae [1] = assay: Antifungal activity against Saccharomyces cerevisiae after 5 days by broth microdilution method; conditions: 120 h
Rhodotorula mucilaginosa [2] = assay: Antifungal activity against Rhodotorula mucilaginosa after 7 days by Etest; conditions: 168 h
Rhodotorula mucilaginosa [3] = assay: Antifungal activity against Rhodotorula mucilaginosa after 7 days by broth microdilution method; conditions: 168 h
Magnusiomyces capitatus [4] = assay: Antifungal activity against Dipodascus capitatus after 3 days by broth microdilution method; conditions: 72 h
Magnusiomyces capitatus [5] = assay: Antifungal activity against Dipodascus capitatus after 4 days by Etest; conditions: 96 h
Magnusiomyces capitatus [6] = assay: Antifungal activity against Dipodascus capitatus after 48 hrs by broth microdilution method
Outline: (§1)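 CLSI M27-A3 broth microdilution. Isolates were identified by ITS1-5.8S-ITS2 sequencing, kept at −70°C in sterile water, and revived on potato dextrose or Sabouraud agar. Drug ranges in wells were 0.015–16 or 0.125–128 μg/ml, depending on the agent. Plates were incubated at 35°C and MICs read visually at 48 h. QC strains were C. krusei ATCC 6258 and C. parapsilosis ATCC 22019.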

Magnusiomyces capitatus [7] = assay: Antifungal activity against Dipodascus capitatus after 48 hrs by Etest
Outline: (§2)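 Etest on 2% glucose-RPMI agar. Yeast suspensions were swabbed across the plates and strips applied, then incubated at 35°C for 48 h. MIC was the lowest concentration where the elliptical inhibition zone border met the strip scale. Each reading was raised to the next 2-fold dilution on the CLSI scale and converted to log2. Isolates were revived from −70°C stocks on potato dextrose or Sabouraud agar.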

Rhodotorula mucilaginosa [8] = assay: Antifungal activity against Rhodotorula mucilaginosa after 48 hrs by broth microdilution method; outline: as §1
Rhodotorula mucilaginosa [9] = assay: Antifungal activity against Rhodotorula mucilaginosa after 48 hrs by Etest; outline: as §2
Saccharomyces cerevisiae [10] = assay: Antifungal activity against Saccharomyces cerevisiae after 48 hrs by broth microdilution method; outline: as §1
Saccharomyces cerevisiae [11] = assay: Antifungal activity against Saccharomyces cerevisiae after 48 hrs by Etest; outline: as §2
[12] = test system: Cutaneotrichosporon mucoides; assay: Antifungal activity against Trichosporon mucoides after 48 hrs by broth microdilution method; outline: as §1
[13] = test system: Cutaneotrichosporon mucoides; assay: Antifungal activity against Trichosporon mucoides after 48 hrs by Etest; outline: as §2
Trichosporon inkin [14] = assay: Antifungal activity against Trichosporon inkin after 48 hrs by broth microdilution method; outline: as §1
Trichosporon inkin [15] = assay: Antifungal activity against Trichosporon inkin after 48 hrs by Etest; outline: as §2
[16] = Antifungal activity against Trichosporon jirovecii after 48 hrs by broth microdilution method; conditions: Cutaneotrichosporon jirovecii; outline: as §1
[17] = Antifungal activity against Trichosporon jirovecii after 48 hrs by Etest; conditions: Cutaneotrichosporon jirovecii; outline: as §2
[18] = Antifungal activity against Trichosporon domesticum after 48 hrs by broth microdilution method; conditions: Apiotrichum domesticum; outline: as §1
[19] = Antifungal activity against Trichosporon domesticum after 48 hrs by Etest; conditions: Apiotrichum domesticum; outline: as §2
Trichosporon asahii [20] = assay: Antifungal activity against Trichosporon asahii after 48 hrs by broth microdilution method; outline: as §1
Trichosporon asahii [21] = assay: Antifungal activity against Trichosporon asahii after 48 hrs by Etest; outline: as §2
[22] = test system: Cutaneotrichosporon mucoides; assay: Antifungal activity against Trichosporon mucoides assessed as percent susceptible isolates after 48 hrs by broth microdilution method
Outline: (§3)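 Broth microdilution MICs (CLSI, 35°C, visual read at 48 h) were sorted into categories using CLSI M27-A3 triazole breakpoints. Susceptible was ≤1 or ≤8 μg/ml, SDD was 2 or 16–32 μg/ml, and resistant was ≥4 or ≥64 μg/ml, depending on the agent. Each category is the percentage of isolates falling in it.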

[23] = test system: Cutaneotrichosporon mucoides; assay: Antifungal activity against Trichosporon mucoides assessed as percent susceptible/dose-dependent isolates after 48 hrs by broth microdilution method; outline: as §3
Trichosporon [24] = assay: Antifungal activity against Trichosporon sp. after 3 days by broth microdilution method; conditions: 72 h
Trichosporon [25] = assay: Antifungal activity against Trichosporon sp. after 4 days by Etest; conditions: 96 h

OC(Cn1cncn1)(Cn1cncn1)c1ccc(F)cc1F [FLUCONAZOLE]
MIC50 (Saccharomyces cerevisiae [1]): 4 µg/mL (≈ 13.1 µM)
MIC90 (Saccharomyces cerevisiae [1]): 16 µg/mL (≈ 52.2 µM)
MIC (Rhodotorula mucilaginosa [2]): > 128 µg/mL
MIC50 (Rhodotorula mucilaginosa [2]): > 128 µg/mL
MIC90 (Rhodotorula mucilaginosa [2]): > 128 µg/mL
MIC (Rhodotorula mucilaginosa [3]): > 128 µg/mL
MIC50 (Rhodotorula mucilaginosa [3]): > 128 µg/mL
MIC90 (Rhodotorula mucilaginosa [3]): > 128 µg/mL
MIC50 (Magnusiomyces capitatus [4]): 4 µg/mL (≈ 13.1 µM)
MIC90 (Magnusiomyces capitatus [4]): 16 µg/mL (≈ 52.2 µM)
MIC50 (Magnusiomyces capitatus [5]): 1 µg/mL (≈ 3.27 µM)
MIC90 (Magnusiomyces capitatus [5]): 4 µg/mL (≈ 13.1 µM)
MIC50 (Magnusiomyces capitatus [6]): 4 µg/mL (≈ 13.1 µM)
MIC90 (Magnusiomyces capitatus [6]): 16 µg/mL (≈ 52.2 µM)
MIC50 (Magnusiomyces capitatus [7]): 1 µg/mL (≈ 3.27 µM)
MIC90 (Magnusiomyces capitatus [7]): 4 µg/mL (≈ 13.1 µM)
MIC (Rhodotorula mucilaginosa [8]): > 128 µg/mL
MIC50 (Rhodotorula mucilaginosa [8]): > 128 µg/mL
MIC90 (Rhodotorula mucilaginosa [8]): > 128 µg/mL
MIC (Rhodotorula mucilaginosa [9]): > 128 µg/mL
MIC50 (Rhodotorula mucilaginosa [9]): > 128 µg/mL
MIC90 (Rhodotorula mucilaginosa [9]): > 128 µg/mL
MIC50 (Saccharomyces cerevisiae [10]): 4 µg/mL (≈ 13.1 µM)
MIC90 (Saccharomyces cerevisiae [10]): 16 µg/mL (≈ 52.2 µM)
MIC50 (Saccharomyces cerevisiae [11]): 4 µg/mL (≈ 13.1 µM)
MIC90 (Saccharomyces cerevisiae [11]): 64 µg/mL (≈ 209 µM)
MIC50 [12]: 2 µg/mL (≈ 6.53 µM)
MIC90 [12]: 8 µg/mL (≈ 26.1 µM)
MIC50 [13]: 1 µg/mL (≈ 3.27 µM)
MIC90 [13]: 4 µg/mL (≈ 13.1 µM)
MIC50 (Trichosporon inkin [14]): 2 µg/mL (≈ 6.53 µM)
MIC90 (Trichosporon inkin [14]): 8 µg/mL (≈ 26.1 µM)
MIC50 (Trichosporon inkin [15]): 1 µg/mL (≈ 3.27 µM)
MIC90 (Trichosporon inkin [15]): 4 µg/mL (≈ 13.1 µM)
MIC50 [16]: 2 µg/mL (≈ 6.53 µM)
MIC90 [16]: 8 µg/mL (≈ 26.1 µM)
MIC50 [17]: 1 µg/mL (≈ 3.27 µM)
MIC90 [17]: 4 µg/mL (≈ 13.1 µM)
MIC50 [18]: 2 µg/mL (≈ 6.53 µM)
MIC90 [18]: 8 µg/mL (≈ 26.1 µM)
MIC50 [19]: 1 µg/mL (≈ 3.27 µM)
MIC90 [19]: 4 µg/mL (≈ 13.1 µM)
MIC50 (Trichosporon asahii [20]): 2 µg/mL (≈ 6.53 µM)
MIC90 (Trichosporon asahii [20]): 8 µg/mL (≈ 26.1 µM)
MIC50 (Trichosporon asahii [21]): 1 µg/mL (≈ 3.27 µM)
MIC90 (Trichosporon asahii [21]): 4 µg/mL (≈ 13.1 µM)
MIC50 [22]: 2 µg/mL (≈ 6.53 µM)
MIC90 [22]: 8 µg/mL (≈ 26.1 µM)
MIC50 [23]: 2 µg/mL (≈ 6.53 µM)
MIC90 [23]: 8 µg/mL (≈ 26.1 µM)
MIC50 (Trichosporon [24]): 2 µg/mL (≈ 6.53 µM)
MIC90 (Trichosporon [24]): 8 µg/mL (≈ 26.1 µM)
MIC50 (Trichosporon [25]): 1 µg/mL (≈ 3.27 µM)
MIC90 (Trichosporon [25]): 4 µg/mL (≈ 13.1 µM)

C[C@@H](c1nc(-c2ccc(C#N)cc2)cs1)[C@](O)(Cn1cncn1)c1cc(F)ccc1F [ISAVUCONAZOLE]
MIC50 (Saccharomyces cerevisiae [1]): 0.03 µg/mL (≈ 0.0686 µM)
MIC90 (Saccharomyces cerevisiae [1]): 0.5 µg/mL (≈ 1.14 µM)
MIC50 (Rhodotorula mucilaginosa [2]): 1 µg/mL (≈ 2.29 µM)
MIC90 (Rhodotorula mucilaginosa [2]): 4 µg/mL (≈ 9.14 µM)
MIC50 (Rhodotorula mucilaginosa [3]): 0.5 µg/mL (≈ 1.14 µM)
MIC90 (Rhodotorula mucilaginosa [3]): 2 µg/mL (≈ 4.57 µM)
MIC50 (Magnusiomyces capitatus [4]): 0.06 µg/mL (≈ 0.137 µM)
MIC90 (Magnusiomyces capitatus [4]): 0.5 µg/mL (≈ 1.14 µM)
MIC50 (Magnusiomyces capitatus [5]): 0.125 µg/mL (≈ 0.286 µM)
MIC90 (Magnusiomyces capitatus [5]): 1 µg/mL (≈ 2.29 µM)
MIC50 (Magnusiomyces capitatus [6]): 0.06 µg/mL (≈ 0.137 µM)
MIC90 (Magnusiomyces capitatus [6]): 0.5 µg/mL (≈ 1.14 µM)
MIC50 (Magnusiomyces capitatus [7]): 0.125 µg/mL (≈ 0.286 µM)
MIC90 (Magnusiomyces capitatus [7]): 1 µg/mL (≈ 2.29 µM)
MIC50 (Rhodotorula mucilaginosa [8]): 0.5 µg/mL (≈ 1.14 µM)
MIC90 (Rhodotorula mucilaginosa [8]): 2 µg/mL (≈ 4.57 µM)
MIC50 (Rhodotorula mucilaginosa [9]): 1 µg/mL (≈ 2.29 µM)
MIC90 (Rhodotorula mucilaginosa [9]): 4 µg/mL (≈ 9.14 µM)
MIC50 (Saccharomyces cerevisiae [10]): 0.03 µg/mL (≈ 0.0686 µM)
MIC90 (Saccharomyces cerevisiae [10]): 0.5 µg/mL (≈ 1.14 µM)
MIC50 (Saccharomyces cerevisiae [11]): 0.125 µg/mL (≈ 0.286 µM)
MIC90 (Saccharomyces cerevisiae [11]): 0.5 µg/mL (≈ 1.14 µM)
MIC50 [12]: 0.06 µg/mL (≈ 0.137 µM)
MIC90 [12]: 0.5 µg/mL (≈ 1.14 µM)
MIC50 [13]: 0.06 µg/mL (≈ 0.137 µM)
MIC90 [13]: 0.125 µg/mL (≈ 0.286 µM)
MIC50 (Trichosporon inkin [14]): 0.06 µg/mL (≈ 0.137 µM)
MIC90 (Trichosporon inkin [14]): 0.5 µg/mL (≈ 1.14 µM)
MIC50 (Trichosporon inkin [15]): 0.06 µg/mL (≈ 0.137 µM)
MIC90 (Trichosporon inkin [15]): 0.125 µg/mL (≈ 0.286 µM)
MIC50 [16]: 0.06 µg/mL (≈ 0.137 µM)
MIC90 [16]: 0.5 µg/mL (≈ 1.14 µM)
MIC50 [17]: 0.06 µg/mL (≈ 0.137 µM)
MIC90 [17]: 0.125 µg/mL (≈ 0.286 µM)
MIC50 [18]: 0.06 µg/mL (≈ 0.137 µM)
MIC90 [18]: 0.5 µg/mL (≈ 1.14 µM)
MIC50 [19]: 0.06 µg/mL (≈ 0.137 µM)
MIC90 [19]: 0.125 µg/mL (≈ 0.286 µM)
MIC50 (Trichosporon asahii [20]): 0.06 µg/mL (≈ 0.137 µM)
MIC90 (Trichosporon asahii [20]): 0.5 µg/mL (≈ 1.14 µM)
MIC50 (Trichosporon asahii [21]): 0.06 µg/mL (≈ 0.137 µM)
MIC90 (Trichosporon asahii [21]): 0.125 µg/mL (≈ 0.286 µM)
MIC50 [22]: 0.06 µg/mL (≈ 0.137 µM)
MIC90 [22]: 0.5 µg/mL (≈ 1.14 µM)
MIC50 [23]: 0.06 µg/mL (≈ 0.137 µM)
MIC90 [23]: 0.5 µg/mL (≈ 1.14 µM)
MIC50 (Trichosporon [24]): 0.06 µg/mL (≈ 0.137 µM)
MIC90 (Trichosporon [24]): 0.5 µg/mL (≈ 1.14 µM)
MIC50 (Trichosporon [25]): 0.06 µg/mL (≈ 0.137 µM)
MIC90 (Trichosporon [25]): 0.125 µg/mL (≈ 0.286 µM)
